According to ChEMBL document CHEMBL5385915 (J Med Chem, 2024):
Values after ≈ are worked out from the molar mass of the structure shown. Active and inactive are the calls of the source. The rule behind the calls is not given here.

What was measured:
[1] = Lipophilicity, log P of the compound; type: physicochemical; conditions: octanol/water
[2] = system: Mycolicibacterium smegmatis; assay: Antimycobacterial activity against Mycobacterium smegmatis MC(2)155 assessed as reduction in microbial growth incubated for 24 hrs by resazurin dye based assay; type: functional
[3] = system: Corynebacterium glutamicum; assay: Inhibition of mycolic acid biosynthesis in Corynebacterium glutamicum at 0.5 to 5 times MIC incubated for 6 hrs by TLC based autoradiography analysis; type: functional, organism-based
[4] = system: Mycobacterium tuberculosis; assay: Bactericidal activity against Mycobacterium tuberculosis H37Rv assessed as reduction in bacterial count at […] uM incubated for 6 days by time kill assay; type: functional; conditions: time 6 day
Method in brief: (§1)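 Time-kill: 2-fold dilutions 96–3 μM in CMM MOD2, 0.1% DMSO vehicle; start 1×10^6 CFU/mL, 37 °C, 200 rpm; sampled days 0, 2, 6, 10, 14; 10-fold dilutions spotted in triplicate on 7H10, counted after 3 weeks; three biological repeats; factorial ANOVA with Tukey post hoc.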

[5] = system: Mycobacterium tuberculosis; assay: Bactericidal activity against Mycobacterium tuberculosis H37Rv assessed as reduction in viable count at 96 uM incubated for 6 days by CV-AM staining based flow cytometry analysis; type: functional; conditions: time 6 day
Method in brief: (§2)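 H37Rv from time-kill wells (3–96 μM, 0.1% DMSO vehicle) at each time point, stained in quadruplicate 1 h, 37 °C, dark with 20 μM CV-AM and/or 20 μM Sytox Green; fixed 4% formaldehyde 1 h; flow cytometry (405/488 nm lasers); singlets gated by FSC area/height, quadrant gates P1–P4.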

[6] = system: Corynebacterium glutamicum; assay: Inhibition of mycolic acid biosynthesis in Corynebacterium glutamicum pks13 at 0.5 to 5 times MIC incubated for 6 hrs by TLC based autoradiography analysis; type: functional, organism-based
[7] = system: Corynebacterium glutamicum; assay: Inhibition of mycolic acid biosynthesis in Corynebacterium glutamicum harboring MmpL3 at 0.5 to 5 times MIC incubated for 6 hrs by TLC based autoradiography analysis; type: functional, organism-based
[8] = system: Mycolicibacterium smegmatis; assay: Inhibition of cell wall biosynthesis in Mycobacterium smegmatis assessed as reduction in trehalose dimycolate accumulation at 0.5 to 5 times MIC incubated for 6 hrs in presence of [14C]acetate by alpha-napthol staining based TLC analysis; type: functional, organism-based
[9] = Metabolic stability in mouse hepatocyte assessed as intrinsic clearance measured upto 60 mins […] by LC-MS/MS analysis; type: ADME, cell-based; conditions: hepatocytes, 1 h
Method in brief: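 Mouse hepatocytes at 0.5 × 10^6 cells/mL incubated with 1 μM compound at 37 °C, sampled at 0, 10, 20, 30, 45 and 60 min. Disappearance with and without hepatocytes measured by LC-MS/MS; output is mean CLint and t1/2. Duplicate per compound, with up to three species-specific controls.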

[10] = system: Mycobacterium tuberculosis; assay: Bactericidal activity against Mycobacterium tuberculosis H37Rv assessed as reduction in viable count at 48 uM incubated for 6 days by sytox green staining based flow cytometry analysis; type: functional; conditions: time 6 day; method in brief: as §2
[11] = system: Mycobacterium tuberculosis; assay: Bactericidal activity against Mycobacterium tuberculosis H37Rv incubated for 6 to 10 days by time kill assay; type: functional, organism-based; conditions: dose <= 96.0 µM, time 6-10 day; method in brief: as §1
[12] = system: Mycolicibacterium smegmatis; assay: Inhibition of macromolecule biosynthesis in Mycobacterium smegmatis assessed as reduction in incorporation of [3H]-uridine in RNA at 0.75 times MIC incubated for 36 hrs; type: functional, organism-based
[13] = system: Mycolicibacterium smegmatis; assay: Inhibition of macromolecule biosynthesis in Mycobacterium smegmatis assessed as reduction in incorporation of [3H]-leucine in protein at 0.75 times MIC incubated for 36 hrs; type: functional, organism-based
[14] = system: Mycolicibacterium smegmatis; assay: Inhibition of cell wall biosynthesis in Mycobacterium smegmatis assessed as reduction in trehalose monomycolate accumulation at 0.5 to 5 times MIC incubated for 6 hrs in presence of [14C]acetate by MPA staining based TLC analysis; type: functional, organism-based
[15] = system: Mycobacterium tuberculosis; assay: Bactericidal activity against Mycobacterium tuberculosis H37Rv assessed as reduction in bacterial count at […] uM incubated for 14 days by time kill assay; type: functional; conditions: time 14 day; method in brief: as §1
[16] = system: Mycolicibacterium smegmatis; assay: Inhibition of mycolic acid biosynthesis in Mycobacterium smegmatis at 5 times MIC incubated for 12 hrs in presence of [14C]acetate by TLC based autoradiography analysis; type: functional, organism-based
[17] = system: Mycobacterium tuberculosis; assay: Bactericidal activity against Mycobacterium tuberculosis H37Rv assessed as reduction in viable count at 48 uM incubated for 14 days by sytox green staining based flow cytometry analysis; type: functional; conditions: time 14 day; method in brief: as §2
[18] = system: Mycolicibacterium smegmatis; assay: Inhibition of macromolecule biosynthesis in Mycobacterium smegmatis assessed as reduction in incorporation of [3H]-thymidine in DNA at 0.75 times MIC incubated for 36 hrs; type: functional, organism-based
[19] = system: Mycolicibacterium smegmatis; assay: Inhibition of macromolecule biosynthesis in Mycobacterium smegmatis assessed as reduction in incorporation of [3H]-diaminopimelic acid in peptidoglycan at 1 times MIC incubated for 6 hrs; type: functional, organism-based
[20] = system: Mycobacterium tuberculosis; assay: Bactericidal activity against Mycobacterium tuberculosis H37Rv assessed as reduction in viable count at 96 uM incubated for 10 days by CV-AM staining based flow cytometry analysis; type: functional; conditions: time 10 day; method in brief: as §2
[21] = system: Mycobacterium tuberculosis; assay: Bactericidal activity against Mycobacterium tuberculosis H37Rv assessed as reduction in viable count at 96 uM incubated for 14 days by sytox green staining based flow cytometry analysis; type: functional, organism-based; conditions: time 14.0 day; method in brief: as §2
[22] = system: Mycobacterium tuberculosis; assay: Bactericidal activity against Mycobacterium tuberculosis H37Rv assessed as reduction in viable count at 96 uM incubated for 14 days by CV-AM staining based flow cytometry analysis; type: functional; conditions: time 14 day; method in brief: as §2
[23] = system: Mycobacterium tuberculosis; assay: Antitubercular activity against Mycobacterium tuberculosis 1192/015 assessed as inhibition of bacterial growth measured for 7 days by REMA analysis; type: functional; conditions: 1192/015, 168 h, time 7 day
Method in brief: (§3)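 REMA: 2-fold dilutions in CMM MOD2 medium, wells inoculated at 1×10^6 CFU/mL, 7 days at 37 °C with 200 rpm agitation; resazurin (0.02% w/v in PBS pH 7.4, 5% Tween 80) then 6 h at room temperature; OD570 vs vehicle; MIC99 by modified Gompertz function; three biological replicates.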

[24] = Efflux ratio of permeability across basolateral to apical side over apical to basolateral side in human Caco-2 cells incubated for 2 hrs by LC-MS/MS analysis; type: ADME, cell-based
[25] = system: Mycobacterium tuberculosis; assay: Antitubercular activity against drug-sensitive Mycobacterium tuberculosis H37Rv pTYOK assessed as inhibition of bacterial growth measured upto 3 days by luminometer based analysis; type: functional; conditions: 72 h, time <= 3 day
[26] = Metabolic stability in mouse liver microsome assessed as intrinsic clearance measured upto 30 mins in presence of NADPH by LC-MS/MS analysis; type: ADME; conditions: liver microsomes, read-out: CLH
Method in brief: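 1 μM compound with 0.5 mg/mL mouse liver microsomes, with or without NADPH (1 mM), 37 °C, sampled at 0, 5, 10, 15 and 30 min. Parent loss followed by LC-MS/MS, giving mean CLint and t1/2. Two replicates per compound; up to three species-specific control compounds included.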

[27] = system: Mycobacterium tuberculosis; assay: Antitubercular activity against drug-sensitive Mycobacterium tuberculosis H37Rv assessed as inhibition of bacterial growth measured for 7 days by REMA analysis; type: functional; conditions: 168 h, time 7 day; method in brief: as §3
[28] = Kinetic solubility in pH 7.4 PBS incubated for 5 mins by UV-spectrophotometry analysis; type: physicochemical; conditions: read-out: Kinetic_solubility
Method in brief: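 Compounds from 10 mM DMSO stock diluted in PBS pH 7.4 to a seven-point series (0.2–100 μM), final DMSO 1%, shaken 5 min at 25 °C. Turbidity read by UV at 620 nm; Log_S converted to solubility as S = 10^LogS. Nicardipine control; triplicate.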

[29] = system: Mycobacterium tuberculosis; assay: Bactericidal activity against Mycobacterium tuberculosis H37Rv assessed as reduction in viable count at 48 uM incubated for 6 days by CV-AM staining based flow cytometry analysis; type: functional; conditions: time 6 day; method in brief: as §2
[30] = system: Mycobacterium tuberculosis; assay: Bactericidal activity against Mycobacterium tuberculosis H37Rv assessed as reduction in viable count at 48 uM incubated for 14 days by CV-AM staining based flow cytometry analysis; type: functional; conditions: time 14 day; method in brief: as §2
HepG2 [31] = assay: Cytotoxicity against human HepG2 cells assessed as reduction in cell viability incubated for 24 hrs in presence of glucose by MTT assay; type: functional, cell-based; conditions: HepG2, 24 h
HepG2 [32] = assay: Cytotoxicity against human HepG2 cells assessed as reduction in cell viability incubated for 24 hrs in presence of galactose by MTT assay; type: functional, cell-based; conditions: HepG2, 24 h
[33] = system: Mycolicibacterium smegmatis; assay: Inhibition of cell wall biosynthesis in Mycobacterium smegmatis assessed as formation of cytoplasmic membrane phospholipids at 0.5 to 5 times MIC incubated for 6 hrs in presence of [14C]acetate by TLC based autoradiography analysis; type: functional, organism-based
[34] = system: Mycobacterium tuberculosis; assay: Bactericidal activity against Mycobacterium tuberculosis H37Rv assessed as reduction in viable count at 48 uM incubated for 10 days by CV-AM staining based flow cytometry analysis; type: functional; conditions: time 10 day; method in brief: as §2

Compound: Brc1ccccc1CN1[C@H](CN2CCCC2)C[C@@H]1c1ccccc1 (racemic)
- logP [1]: 4.84
- MIC99 [2]: 30.5 µM

Compound: Clc1cc(Cl)cc([C@H]2C[C@@H](CN3CCCC3)N2Cc2ccccc2Br)c1 (racemic)
- logP [1]: 6.05
- MIC99 [2]: 14 µM

Compound: COCCNC[C@@H]1C[C@H](c2ccc(OC(F)(F)F)cc2)N1Cc1ccccc1OC(F)(F)F (racemic)
- logP [1]: 6.1
- MIC99 [2]: 29 µM

Compound: CNC[C@@H]1C[C@H](c2ccc(OC(F)(F)F)cc2)N1Cc1ccccc1OC(F)(F)F (racemic)
- inhibition [3]: Active
- logP [1]: 6.14
- Activity [4]: 3.28 log10CFU/ml
- Activity [5]: 0.043%
- inhibition [6]: Active
- inhibition [7]: Active
- inhibition [8]: Active
- intrinsic clearance (CLint) [9]: < 60 µL/min/mg
- Activity [10]: 0.027%
- Activity [11]: Dose-Dependent Effect
- inhibition [12]: inactive
- inhibition [13]: inactive
- inhibition [14]: Active
- Activity [15]: 3.99 log10CFU/ml
- inhibition [16]: Active
- Activity [17]: 0.068%
- inhibition [18]: inactive
- inhibition [19]: Active
- Activity [20]: 0.08%
- Activity [21]: Active
- Activity [22]: 0.011%

Compound: C#CCNC[C@@H]1C[C@H](c2cc(Br)cc(Br)c2)N1Cc1ccccc1Br (racemic)
- logP [1]: 5.82
- MIC99 [2]: 100 µM

Compound: CC(C)NC[C@@H]1C[C@H](c2ccccc2)N1Cc1ccccc1OC(F)(F)F (racemic)
- logP [1]: 5.49
- MIC99 [2]: 87 µM

Compound: FC(F)(F)c1cc([C@H]2C[C@@H](CN3CCCC3)N2Cc2ccccc2Br)cc(C(F)(F)F)c1 (racemic)
- MIC99 [23]: 19.1 µM (≈ 9.96 µg/mL)
- logP [1]: 6.6
- inhibition [6]: Active
- inhibition [7]: Active
- intrinsic clearance (CLint) [9]: < 60 µL/min/mg
- efflux ratio at 2 h [24]: < 1
- MIC50 [25]: 6.9 µM (≈ 3.6 µg/mL)
- microsomal CLint [26]: > 150 µL/min/mg
- MIC99 [27]: 3.3 µM (≈ 1.72 µg/mL)
- MIC99 [2]: 26 µM

Compound: CN(C)C[C@@H]1C[C@H](c2cc(Br)cc(Br)c2)N1Cc1ccccc1Br (racemic)
- logP [1]: 5.97
- MIC99 [2]: 80 µM

Compound: FC(F)(F)Oc1ccc([C@H]2C[C@@H](CN3CCCC3)N2Cc2ccccc2OC(F)(F)F)cc1 (racemic)
- logP [1]: 6.93
- inhibition [6]: Active
- inhibition [7]: Active
- intrinsic clearance (CLint) [9]: < 60 µL/min/mg
- efflux ratio at 2 h [24]: < 1
- microsomal CLint [26]: > 150 µL/min/mg
- solubility kinetic at 5 min [28]: 7 µM (≈ 3.32 µg/mL)

Compound: COc1ccc([C@H]2C[C@@H](CN3CCCC3)N2Cc2ccccc2Br)cc1 (racemic)
- logP [1]: 4.68

Compound: CC(C)NC[C@@H]1C[C@H](c2ccc(OC(F)(F)F)cc2)N1Cc1ccccc1OC(F)(F)F (racemic)
- logP [1]: 6.92
- MIC99 [2]: 23 µM

Compound: Brc1cc(Br)cc([C@H]2C[C@@H](CN3CCCC3)N2Cc2ccccc2Br)c1 (racemic)
- Activity [29]: 0.067%
- Activity [4]: 0.79 log10CFU/ml
- Activity [30]: 0.066%
- inhibition [6]: Active
- inhibition [7]: Active
- intrinsic clearance (CLint) [9]: < 60 µL/min/mg
- Activity [11]: Dose-Dependent Effect
- IC50 (HepG2 [31]): > 100 µM
- microsomal CLint [26]: > 150 µL/min/mg
- IC50 (HepG2 [32]): > 100 µM
- Activity [15]: 1.9 log10CFU/ml
- inhibition [33]: Active
- Activity [21]: Active
- Activity [34]: 0.065%

Compound: FC(F)(F)c1ccc(C2CCN(C[C@@H]3C[C@H](c4ccccc4)N3Cc3ccccc3Br)CC2)cc1 (racemic)
- logP [1]: 7.58
- MIC99 [2]: 100 µM

Compound: CC(C)NC[C@@H]1C[C@H](c2ccc(OC(F)(F)F)cc2)N1Cc1ccccc1Br (racemic)
- logP [1]: 6.26
- MIC99 [2]: 23 µM

Compound: CC(C)NC[C@@H]1C[C@H](c2ccccc2)N1Cc1ccccc1Br (racemic)
- logP [1]: 4.82
- MIC99 [2]: 94 µM

Compound: FC(F)(F)Oc1ccc(C2CCN(C[C@@H]3C[C@H](c4ccccc4)N3Cc3ccccc3Br)CC2)cc1 (racemic)
- logP [1]: 8.14
- MIC99 [2]: 100 µM
